# 14-3-3 Bad inh = disrupts binding of bovine 14-3-3 zeta to phospho-Bad peptide | inhibition, % at 21.7 µM | 220,000 compounds, 0.71% hits | TR-FRET 14-3-3zeta/Dy647-pBad peptide displacement, 1 h | P63103 | AID 781;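 active = inhibition above about 70%, limit read from the data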;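 also: 0% = full 14-3-3 plus peptide FRET controls and 100% = background without 14-3-3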
# Mcl1-Noxa inh = Mcl-1/Noxa interaction inhibition. Q07820. TR-FRET Mcl-1/Noxa peptide binding, 2 h. inhibition, % at 21.7 µM. 220,000 compounds, 1.5% hits. AID 1022;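 active = compounds that cut the protein-peptide binding signal by more than 50% relative to plate controls in a single-dose test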;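 also: His-tagged Mcl-1 with rhodamine Noxa BH3 peptide and terbium anti-His antibody; 0% = Mcl-1 plus Noxa peptide wells and 100% = peptide-only wells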
# Hck-Nef inh = blocks Nef-activated human Hck kinase | inhibition, % at 20 µM | AID 463187 | Recombinant Hck-YEEI plus Nef, Z-Lyte FRET kinase assay | 220,000 compounds, 0.68% hits | P08631;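 active = Hck-Nef kinase inhibition above about 50%, limit read from the data; inactive = inhibition below that limit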;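 also: 0% = DMSO with Hck plus Nef and 100% = Hck alone without Nef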
# Target sequence (P08631 whole entry, looked up): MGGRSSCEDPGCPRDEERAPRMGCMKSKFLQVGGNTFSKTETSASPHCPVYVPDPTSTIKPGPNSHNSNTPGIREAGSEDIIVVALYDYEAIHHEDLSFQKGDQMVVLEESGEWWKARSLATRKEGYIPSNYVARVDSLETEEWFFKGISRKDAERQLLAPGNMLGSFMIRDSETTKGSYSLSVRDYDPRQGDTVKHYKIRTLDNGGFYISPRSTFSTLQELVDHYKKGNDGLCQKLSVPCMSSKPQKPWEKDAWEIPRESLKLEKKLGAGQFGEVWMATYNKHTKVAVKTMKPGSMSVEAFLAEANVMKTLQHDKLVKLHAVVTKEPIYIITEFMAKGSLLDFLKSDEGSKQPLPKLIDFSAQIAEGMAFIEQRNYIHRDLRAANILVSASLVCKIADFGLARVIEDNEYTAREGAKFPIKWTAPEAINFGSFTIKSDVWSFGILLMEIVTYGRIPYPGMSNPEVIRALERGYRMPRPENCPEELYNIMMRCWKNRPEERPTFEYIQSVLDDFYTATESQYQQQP
# Mcl-1 Bim block = disrupts Bim peptide binding to human Mcl-1 | AID 1009 | Bead-based flow cytometry, Bim peptide-Mcl-1 binding | 190,000 compounds, 0.1% hits | inhibition, % at 10 µM | Q07820; in the data active = inhibition above about 40%;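 also: 0% = no compound tracer wells and 100% = peptide blocker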
# Mcl1-Bid inh = disrupts binding of human Mcl-1 to Bid peptide; Q07820; TR-FRET Mcl-1/Bid-Dy647 peptide binding, 1536-well; inhibition, % at 21.7 µM; 220,000 compounds, 0.97% hits;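 active = compounds that cut the binding signal by more than half at the single screening dose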;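 also: His-tagged Mcl-1 with europium anti-His antibody binding Bid BH3 peptide; 0% = Mcl-1 plus peptide wells and 100% = peptide-only wells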
# Biofilm kill mix = mixture kills Candida albicans biofilm cells | C. albicans biofilm persisters + clotrimazole, fluorescence viability; primary screen in compound mixtures of four per well | inhibition, % at 7.6 µM | 120,000 compounds, 0.02% hits | AID 1242;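 active = inhibition above 30.3% in the primary screen of four-compound pools, then above 30% when the compound was retested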;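 also: compounds exposed to preformed 24 h biofilms for 48 h; 0% = untreated biofilm control and 100% = clotrimazole plus chlorhexidine kill blank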
#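 System: C. albicans CAF4-2 wild-type biofilms; Medium: RPMI/MOPS medium, pH 7.0; Reagent: Clotrimazole, 50 µg/mL; Times: biofilm formation 24 h, compound exposure 48 h, 37 °C; Detection: 2-h Alamar Blue fluorescence, 535/590 nm excitation/emission; Evaluation: percent inhibition of biofilm viability.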
# An asterisk follows results filed as active; · = no result shown; [ ] = dose if it differs, or a comment. Rows were chosen to be rich in hits. Some 3.2% of all compounds tested hit in one or more screens of this group.
SMILES,14-3-3 Bad inh,Mcl1-Noxa inh,Hck-Nef inh,Mcl-1 Bim block,Mcl1-Bid inh,Biofilm kill mix
Cc1ccc(S(=O)(=O)Nc2ccnc3ccccc23)cc1,11,-2,-1,0,63*,·
Cc1ccc(Cn2c(S(=O)(=O)O)nc3ccccc32)cc1,81*,16,-5,-2,3,·
Cc1ccc(C(=O)ONc2ccc(N=O)cc2)cc1,-5,19,3,0,-2,·
COc1ccc(Nc2nc(-c3cccs3)cs2)c(OC)c1,78*,29,-11,-1,3,·
COC(=O)c1ccccc1NC(=O)c1ccc(COc2ccc3c(c2)CCC3)cc1,2,10,1,0,58*,·
Cc1ccc(S(=O)(=O)/N=C2/C=C(C3C(=O)CC(C)(C)CC3=O)C(=O)c3ccccc32)cc1,31,80*,1,4,26,·
CN(C)Cc1c(O)c(Cl)cc2c3c(c(=O)oc12)CCCC3,4,-9,137*,0,-28,·
Cc1cccn2c(=O)c3cc(C(=O)NCc4ccco4)c(=N)n(C(C)C)c3nc12,4,20,72*,0,3,·
Cc1ccc(S(=O)(=O)N(C(=O)c2ccncc2)c2ccc(OC(=O)c3ccncc3)c3ccccc23)c(C)c1,26,50,-4,-3,-54,·
COc1ccc(N2CCN(c3ncnc4c3[nH]c3ccccc34)CC2)cc1,-8,34,1,0,-25,·
Cc1cc(CNC(=O)Cc2ccc(F)cc2)c2ccccc2n1,-5,-2,2,-1,3,-6
CC1=NC(=O)C(N=Nc2cccc3ccccc23)N1c1ccccc1 (stereo not drawn),·,·,10,·,·,·
CCCSc1nc(C)nc2c1c(=O)n(C)c(=O)n2C,10,-4,0,-1,88*,·
O=C(COC(=O)Cn1cnc2ccccc21)Nc1ccc2c(c1)C(=O)c1ccccc1C2=O,46,84*,5,0,65*,15
O=C(O)Cn1c(-c2cscn2)nc2ccccc21,72*,9,2,0,-2,·
COc1ccc(-c2csc(NC(=S)NC(=O)c3cccs3)n2)cc1OC,-13,82*,37,0,-87,3
CCOC(=O)C1(Cc2cccc(F)c2)CCN(C(=O)c2cnc(C)cn2)CC1,5,9,8,2,-3,6
CC(=O)c1ccc(N2CCN(C(=O)C3CCCN(S(=O)(=O)c4c(C)[nH]c(=O)[nH]c4=O)C3)CC2)cc1 (stereo not drawn),-14,17,20,2,-14,1
COC(=O)Cn1c(=NC(=O)C2COc3ccccc3O2)sc2cc(S(N)(=O)=O)ccc21 (stereo not drawn),2,10,2,-3,1,2
COc1ccc(-n2c(SCC(=O)N3CCc4ccccc43)nnc2-c2c[nH]c3ccccc23)cc1,78*,-12,41,-1,-32,11
CCc1ccc(/C=N/NC(=O)Cc2cccn2C)cc1,-6,-16,5,·,-24,9
C=CCn1c(SCC(N)=O)nnc1-c1cc(Br)ccc1O,-6,6,3,-1,-19,·
Cc1nc2ccc(C(=O)O)cc2c2c1CC(C)S2 (stereo not drawn),2,51*,3,0,7,·
CCC/C=N/NC(=O)c1ccc(F)cc1,-11,12,18,-1,-28,10
COC(=O)c1ccc(C(=O)OC)c(=O)[nH]1,8,-2,18,·,-19,3
SMILES,14-3-3 Bad inh,Mcl1-Noxa inh,Hck-Nef inh,Mcl-1 Bim block,Mcl1-Bid inh,Biofilm kill mix
COc1ccccc1NC(=O)COc1ccc(/C=N/NC(=O)CSCc2cc(C)cc(C)c2)cc1,33,-40,19,-5,57*,11
O=C(CSc1nc(-c2ccccc2)nc2ccccc12)Nc1cccc(C(=O)O)c1,-9,10,25,-1,6,29
CC1CCCN(C(=O)C2CCN(CCCc3ccccc3)CC2)C1 (stereo not drawn),20,16,-4,-1,36,·
Cc1c(N2C(=O)/C(=C\c3ccccc3O)SC2=S)c(=O)n(-c2ccccc2)n1C,-1,32,-37,·,-102,22
Cc1nc2cc(-c3ccsc3-n3c(C)ccc3C)[nH]n2c(=O)c1Cl,8,61*,1,1,-37,·
Cc1cnc(NC(=O)c2ccc(OCC3CCCO3)cc2)s1 (stereo not drawn),2,3,59*,1,5,10
CC1Cc2ccccc2N1C(=O)c1ccc2c(c1)nnn2C (stereo not drawn),5,-5,2,-3,-2,·
O=C(O)CC(c1cccc([N+](=O)[O-])c1)N1Cc2ccccc2C1=O (stereo not drawn),3,7,-5,-3,14,13
CC(C)(C)NC(=S)NNC(=O)c1cccc(Br)c1,-26,-30,20,-3,-87,7
CCN1CCN(c2nc(-c3ccncc3)nc3ccccc23)CC1,10,51*,0,5,-15,·
N#Cc1ccccc1Cn1c(-c2cscn2)nc2ccccc21,-4,6,0,1,79*,·
COc1cc(C(=O)NCc2ccc(C(=O)NCC(OC)OC)cc2)cc(OC)c1OC,72*,2,12,0,64*,9
O=[N+]([O-])c1cc(Cl)c(O)c2ncccc12,1,70*,29,0,-33,22
COCCCNC(=O)c1c(N)n(-c2cccc(S(N)(=O)=O)c2)c2nc3ccccc3nc12,-2,18,64*,0,1,·
O=c1c2ccccc2nc(COc2ccccc2)n1/N=C/c1cn[nH]c1-c1ccccc1,37,-14,4,-5,56*,13
CN1C(=O)/C(=C/c2ccccc2Cl)Sc2ccc(C(=O)NCc3cccnc3)cc21,-17,1,22,0,1,6
O=Cc1cn(-c2ccccc2)nc1-c1cc2c(ccc3ccccc32)oc1=O,59,8,24,-123,27,·
NC(=O)C1CCCN(Cc2ccc(Cl)cc2)C1 (stereo not drawn),72*,0,0,0,12,·
CC1=NN(c2ccccc2)C(=O)/C1=C\c1cn(CCC#N)nc1-c1ccc(Cl)cc1,2,22,-12,-3,-9,11
C/C(=N\NC(=S)NCCc1ccccc1)c1cccs1,-7,-58,-1,-4,-69,5
O=C(O)c1ccc(C(=O)c2ccc3c(c2)C(=O)N(CC2CCCO2)C3=O)cc1 (stereo not drawn),-3,-6,19,-2,-13,-1
CCc1nc(NCc2ccco2)c2oc3ccccc3c2n1,81*,18,1,0,11,·
CC(C)=NNC(=O)CN1C(=O)NC2NC(=O)NC21 (stereo not drawn),-2,-11,1,-3,-21,8
CC(C)(C)c1cc(CNC2CS(=O)(=O)C[C@@H]2O)cc(C(C)(C)C)c1O (stereo partly drawn),-13,14,0,25,44,·
Cc1noc2ncnc(Oc3ccccc3Cl)c12,-1,6,-1,1,2,9
Cc1ccc(N=C2NC(=O)/C(=C\c3ccco3)S2)cc1,-6,45,29,-3,-28,19
CSc1cccc(NC(=O)Cc2ccccc2[N+](=O)[O-])c1,-2,-8,-19,-3,-29,14
CCS(=O)(=O)N1CCN(c2ccc(C(=O)N3CCOCC3)cc2[N+](=O)[O-])CC1,6,16,0,·,17,14
O=C(CNCc1ccccn1)Nc1cc(S(=O)(=O)N2CCCCC2)ccc1Cl,-15,-14,4,1,-27,13

# Bioassay records from PubChem BioAssay.
